Active and inactive are the calls of the source.
Experiments:
[1] = Drug level in Swiss mouse brain at 10 mg/kg, sc administered as single dose measured 1 hr post dose; type: ADME, organism-based; set-up: dose 10 mg/kg, route subcutaneous; details: read-out: Drug uptake
How it was run: (§1)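 Swiss mice given a single 10 mg/kg sc dose at 1 mg/mL in 20% HP-β-CD + HCl solution, pH 4. Brain and plasma levels taken 1 h post dose. Values are geometric means of at least two runs.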

[2] = Cmax in Sprague-Dawley rat at […], iv or 10 mg/kg, po; type: ADME, organism-based; details: in vivo
[3] = Oral bioavailability in dog rat at […]; type: ADME, organism-based, Canis lupus familiaris; details: in vivo
[4] = target: T1, Cytochrome P450 1A2 (Homo sapiens, UniProt P05177); assay: Inhibition of CYP1A2; type: ADME
T1 sequence (P05177 whole entry): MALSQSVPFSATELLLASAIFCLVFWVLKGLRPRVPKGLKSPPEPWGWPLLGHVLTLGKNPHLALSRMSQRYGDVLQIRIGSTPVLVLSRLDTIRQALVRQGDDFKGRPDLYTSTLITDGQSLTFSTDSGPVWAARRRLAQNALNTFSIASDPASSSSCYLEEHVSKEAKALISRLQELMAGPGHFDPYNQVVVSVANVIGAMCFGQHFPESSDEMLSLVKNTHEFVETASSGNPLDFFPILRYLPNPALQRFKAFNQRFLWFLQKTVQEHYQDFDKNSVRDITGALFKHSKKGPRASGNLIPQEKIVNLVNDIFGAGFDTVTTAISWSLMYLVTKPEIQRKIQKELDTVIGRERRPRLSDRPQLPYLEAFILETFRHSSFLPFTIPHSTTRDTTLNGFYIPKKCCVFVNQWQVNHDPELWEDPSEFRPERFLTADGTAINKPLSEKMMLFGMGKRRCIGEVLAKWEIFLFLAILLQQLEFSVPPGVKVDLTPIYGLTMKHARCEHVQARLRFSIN

[5] = AUC (0 to infinity) in Sprague-Dawley rat at 10 mg/kg, po; type: ADME, organism-based; set-up: time infinity, dose 10 mg/kg, route oral; details: plasma
[6] = tested on: Rattus norvegicus; assay: Inhibition of REM sleep state in po dosed Sprague-Dawley rat sleep-wake EEG paradigm model; type: functional; details: read-out: MED
[7] = target: Cytochrome P450 3A4 (Homo sapiens, UniProt P08684); assay: Inhibition of CYP3A4; type: ADME
Chain of Cytochrome P450 3A4 (P08684 whole entry): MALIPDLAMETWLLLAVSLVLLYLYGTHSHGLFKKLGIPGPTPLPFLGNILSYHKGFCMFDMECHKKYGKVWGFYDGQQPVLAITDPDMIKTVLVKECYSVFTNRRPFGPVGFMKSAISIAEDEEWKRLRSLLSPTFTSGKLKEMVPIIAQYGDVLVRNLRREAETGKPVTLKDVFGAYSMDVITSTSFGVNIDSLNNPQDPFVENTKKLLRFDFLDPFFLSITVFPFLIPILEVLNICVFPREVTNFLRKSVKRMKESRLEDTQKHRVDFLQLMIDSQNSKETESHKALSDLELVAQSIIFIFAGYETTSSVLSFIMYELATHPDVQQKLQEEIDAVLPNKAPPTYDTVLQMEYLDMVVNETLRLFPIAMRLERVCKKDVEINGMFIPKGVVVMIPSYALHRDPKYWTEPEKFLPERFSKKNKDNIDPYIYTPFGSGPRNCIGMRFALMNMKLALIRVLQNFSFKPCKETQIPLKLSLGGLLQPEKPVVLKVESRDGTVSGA

[8] = tested on: Rattus norvegicus; assay: Inhibition of REM sleep state in Sprague-Dawley rat sleep-wake EEG paradigm model at 3 mg/kg, po; type: functional, organism-based; set-up: dose 3 mg/kg
How it was run: (§2)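 Male Sprague−Dawley rats (250−300 g) chronically implanted with EEG, EMG and EOG electrodes; n = 8 per group. A 20 h recording after oral saline was followed by a 20 h recording at the same circadian time after oral vehicle (20% CD + 2H2T) or compound (3 mg/kg), starting at 13:30 in the lights-on period. 2 s epochs scored into sleep−wake stages; REM onset latency and state transitions determined. Wilcoxon−Mann−Whitney tests against vehicle.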

[9] = target: Cytochrome P450 2D6 (Homo sapiens, UniProt P10635); assay: Inhibition of CYP2D6; type: ADME
Chain of Cytochrome P450 2D6 (P10635 whole entry): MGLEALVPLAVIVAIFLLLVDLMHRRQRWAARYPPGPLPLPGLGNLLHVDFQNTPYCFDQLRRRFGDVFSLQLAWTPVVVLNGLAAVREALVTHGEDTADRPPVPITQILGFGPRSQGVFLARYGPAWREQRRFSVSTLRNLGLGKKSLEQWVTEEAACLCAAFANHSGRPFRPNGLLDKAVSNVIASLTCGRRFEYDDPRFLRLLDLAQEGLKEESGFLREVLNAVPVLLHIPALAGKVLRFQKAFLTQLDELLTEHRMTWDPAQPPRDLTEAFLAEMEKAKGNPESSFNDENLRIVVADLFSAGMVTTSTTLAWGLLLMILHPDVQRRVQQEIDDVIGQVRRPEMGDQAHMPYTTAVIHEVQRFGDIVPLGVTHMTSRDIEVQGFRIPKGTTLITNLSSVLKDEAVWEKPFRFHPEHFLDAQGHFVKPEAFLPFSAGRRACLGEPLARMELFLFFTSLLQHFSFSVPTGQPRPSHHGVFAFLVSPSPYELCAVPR

[10] = target: Cytochrome P450 2C19 (Homo sapiens, UniProt P33261); assay: Inhibition of CYP2C19; type: ADME
Chain of Cytochrome P450 2C19 (P33261 whole entry): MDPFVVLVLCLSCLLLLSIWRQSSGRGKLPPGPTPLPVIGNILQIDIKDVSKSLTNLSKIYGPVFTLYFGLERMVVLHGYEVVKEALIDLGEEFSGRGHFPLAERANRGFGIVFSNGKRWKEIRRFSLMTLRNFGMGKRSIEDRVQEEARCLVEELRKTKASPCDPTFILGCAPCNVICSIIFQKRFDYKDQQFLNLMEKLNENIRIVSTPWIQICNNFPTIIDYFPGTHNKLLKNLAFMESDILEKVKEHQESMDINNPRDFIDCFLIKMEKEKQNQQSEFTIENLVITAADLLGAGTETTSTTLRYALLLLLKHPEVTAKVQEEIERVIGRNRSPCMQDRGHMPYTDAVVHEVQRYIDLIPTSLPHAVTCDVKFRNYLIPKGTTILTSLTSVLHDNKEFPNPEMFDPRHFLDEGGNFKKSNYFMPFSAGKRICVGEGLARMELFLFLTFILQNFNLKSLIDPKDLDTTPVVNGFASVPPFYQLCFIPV

[11] = Half life in dog rat at 1 mg/kg, iv or […], po; type: ADME, organism-based, Canis lupus familiaris; details: in vivo
[12] = Volume of distribution at steady state in Sprague-Dawley rat at […], iv or 10 mg/kg, po; type: ADME, organism-based; details: in vivo, read-out: Vdss
[13] = AUC (0 to infinity) in dog rat at 1 mg/kg, iv or […], po; type: ADME, organism-based, Canis lupus familiaris; details: plasma
[14] = Oral bioavailability in Sprague-Dawley rat at 10 mg/kg; type: ADME, organism-based; details: in vivo
[15] = tested on: Rattus norvegicus; assay: Effect on sleep-wake stages in Sprague-Dawley rat sleep-wake EEG paradigm model assessed as induction of sleep fragmentation at 3 mg/kg, po; type: organism-based; set-up: dose 3 mg/kg, route oral; details: in vivo; how it was run: as §2
[16] = Cmax in dog rat at 1 mg/kg, iv or […], po; type: ADME, organism-based, Canis lupus familiaris; details: in vivo
[17] = Cardiotoxicity assessed as proarrhythmic potency in rabbit Purkinje fibers; type: toxicity, tissue-based, Oryctolagus cuniculus, Purkinje fiber
[18] = Dissociation constant, pKa of the compound; type: physicochemical
[19] = tested on: Rattus norvegicus; assay: Prolongation of REM sleep onset latency in Sprague-Dawley rat sleep-wake EEG paradigm model at 3 mg/kg, po; type: functional, organism-based; set-up: dose 3 mg/kg; how it was run: as §2
[20] = target: Cytochrome P450 2C9 (Homo sapiens, UniProt P11712); assay: Inhibition of CYP2C9; type: ADME
Chain of Cytochrome P450 2C9 (P11712 whole entry): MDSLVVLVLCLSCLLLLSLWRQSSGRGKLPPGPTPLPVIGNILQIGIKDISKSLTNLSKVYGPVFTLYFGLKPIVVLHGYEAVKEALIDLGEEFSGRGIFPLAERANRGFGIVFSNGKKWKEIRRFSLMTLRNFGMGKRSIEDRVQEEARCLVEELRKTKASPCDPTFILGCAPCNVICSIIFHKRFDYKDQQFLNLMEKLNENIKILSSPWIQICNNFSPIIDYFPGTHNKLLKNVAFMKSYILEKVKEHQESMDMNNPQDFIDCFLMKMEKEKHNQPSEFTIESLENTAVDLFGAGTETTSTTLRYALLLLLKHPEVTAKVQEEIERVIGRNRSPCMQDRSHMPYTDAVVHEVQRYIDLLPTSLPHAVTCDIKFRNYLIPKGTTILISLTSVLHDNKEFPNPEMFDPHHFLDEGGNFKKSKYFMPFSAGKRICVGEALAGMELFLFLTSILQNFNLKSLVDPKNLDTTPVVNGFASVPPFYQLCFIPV

[21] = Tmax in Sprague-Dawley rat at […], iv or 10 mg/kg, po; type: ADME, organism-based; details: in vivo
[22] = tested on: Cavia porcellus; assay: Cardiotoxicity in anesthetized guinea pig assessed as proarrhythmic potency; type: toxicity, organism-based; details: in vivo
[23] = Protein binding in rat plasma; type: ADME, cell-free; details: read-out: PPB (converted)
[24] = Lipophilicity, log P of the compound at pH 7; details: buffer
[25] = Protein binding in human plasma; type: ADME, cell-free; details: read-out: PPB (converted)
[26] = tested on: MDR1; assay: Apparent permeability from apical to basolateral side in MDR1 expressing pig LLC-PK1 cells; type: ADME, cell-based, Sus scrofa
[27] = Half life in Sprague-Dawley rat at […], iv; type: ADME, organism-based; set-up: dose 2.5 mg/kg, route intravenous; details: in vivo
[28] = tested on: TK6; assay: Genotoxicity in human TK6 cells in presence of rat liver S9 fraction up to 150 ug/ml; type: toxicity, cell-based
How it was run: (§3)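 In vitro micronucleus test in human lymphoblastoid TK6 cells, with or without metabolic activation by rat liver S9, tested up to 150 μg/mL.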

[29] = tested on: Canis familiaris; assay: Cardiotoxicity in anesthetized dog assessed as proarrhythmic potency; type: toxicity, organism-based, Canis lupus familiaris; details: in vivo
[30] = tested on: TK6; assay: Genotoxicity in human TK6 cells in absence of rat liver S9 fraction up to 150 ug/ml; type: toxicity, cell-based; how it was run: as §3
[31] = tested on: Rattus norvegicus; assay: Effect on sleep-wake stages in Sprague-Dawley rat sleep-wake EEG paradigm model at 3 mg/kg, po; type: ADME, organism-based; set-up: dose 3 mg/kg, route oral; details: in vivo; how it was run: as §2
[32] = Tmax in dog rat at 1 mg/kg, iv or […], po; type: ADME, organism-based, Canis lupus familiaris; details: in vivo
[33] = Drug metabolism in mouse liver microsomes at 5 uM after 15 mins; type: ADME, Microsome; details: read-out: Drug metabolism
[34] = Volume of distribution at steady state in dog rat at 1 mg/kg, iv or […], po; type: ADME, organism-based, Canis lupus familiaris; details: in vivo, read-out: Vdss
[35] = tested on: Mus musculus; assay: Antipsychotic activity in subcutaneously dosed NMRI mouse assessed as reversal of PCP-induced hyperlocomotion; type: functional
How it was run: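 Nonhabituated mice given vehicle or test compound sc, then immediately challenged with PCP (5.0 mg/kg, sc) or vehicle and placed singly in open fields for 30 min. Distance travelled measured by video tracking. Responder criterion: total distance < 5500 counts.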

[36] = tested on: Rattus norvegicus; assay: Inhibition of REM sleep state in Sprague-Dawley rat sleep-wake EEG paradigm model assessed as efficacy free concentration at 3 mg/kg, po; type: functional
[37] = tested on: Salmonella typhimurium; assay: Mutagenicity in Salmonella typhimurium TA98 up to […]; type: toxicity, organism-based; details: salmonella enterica subsp. enterica serovar typhimurium
[38] = Plasma concentration in Swiss mouse at 10 mg/kg, sc administered as single dose measured 1 hr post dose; type: ADME, organism-based; set-up: dose 10 mg/kg, route subcutaneous; how it was run: as §1
[39] = tested on: MDR1; assay: Apparent permeability from basolateral to apical side in MDR1 expressing pig LLC-PK1 cells; type: ADME, cell-based, Sus scrofa
[40] = Clearance in dog rat at 1 mg/kg, iv or […], po; type: ADME, organism-based, Canis lupus familiaris; details: in vivo
[41] = Clearance in Sprague-Dawley rat at […], iv; type: ADME, organism-based; set-up: dose 2.5 mg/kg, route intravenous; details: in vivo
[42] = Drug metabolism in human liver microsomes at 5 uM after 15 mins; type: ADME, Microsome; details: read-out: Drug metabolism
How it was run: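 Compound at 5 μM incubated 15 min with human liver microsomes; read-out is % of compound metabolized. Values are the mean of at least two experiments.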

[43] = Ratio of drug level in brain to plasma in Swiss mouse at 10 mg/kg, sc administered as single dose measured 1 hr post dose; type: ADME, organism-based; set-up: dose 10 mg/kg, route subcutaneous; details: read-out: BPR; how it was run: as §1
[44] = tested on: Mus musculus; assay: Antipsychotic activity in subcutaneously dosed NMRI mouse assessed as efficacy free concentration causing reversal of PCP-induced hyperlocomotion; type: functional

concentration at 1 h [1]: 0.849 µg/mL
Cmax [2]: 0.482 µg/mL
bioavailability [3]: 18%
IC50 [4]: > 30 µM
AUC(0-inf) [5]: 1.8 µg·h/mL
IC50 [7]: > 30 µM
IC50 [9]: > 30 µM
IC50 [10]: 20 µM
half-life [11]: 48 min
Vd [12]: 1.4 L/kg
AUC(0-inf) [13]: 0.531 µg·h/mL
bioavailability [14]: 36%
Cmax [16]: 0.218 µg/mL
pKa [18]: 4.1
IC50 [20]: 11 µM
Tmax [21]: 30 min
fraction unbound [23]: 0.0035
logD [24]: 4.4
fraction unbound [25]: 0.0018
Papp A→B [26]: 120 nm/s
half-life [27]: 162 min
Tmax [32]: 30 min
metabolised at […], 5 µM [33]: 25%
Vd [34]: 1.3 L/kg
concentration at 1 h [38]: 0.671 µg/mL
Papp B→A [39]: 60 nm/s
clearance [40]: 1.74 L/h/kg
clearance [41]: 2.1 L/h/kg
metabolised at […], 5 µM [42]: 23%
Kp at 1 h [43]: 1.4
Compound: FC(F)(F)c1c(N2CCC(c3ccccc3)CC2)ccn2c(CC3CC3)nnc12
minimal effective dose [6]: 3 mg/kg
inhibition [8]: Active
Activity [15]: Non-toxic
NOAEL [17]: 0.075 µM
Activity [19]: Active
NOAEL [22]: 9000 ng/mL
Activity [28]: Non-toxic
NOAEL [29]: 6625 ng/mL
Activity [30]: Non-toxic
Activity [31]: Non-toxic
Activity [35]: Dose-dependent effect
ED50 ([35]; sc): 5.4 mg/kg
INH [36]: 0.14 ng/mL
Activity [37]: Non-toxic
INH [44]: 2.6 ng/mL
